VIM-2 inhibitor: VIM-2 metallo-beta-lactamase inhibitors, primary screen, biochemical, epi-absorbance readout, Pseudomonas aeruginosa enzyme | purified VIM-2, nitrocefin hydrolysis, epi-absorbance fluorescence | inhibition, % at 5.6 µM | 0.89% of 290,000 active | AID 1527, 2009;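 active = inhibition above the mean of all tested compounds plus 3 SD, cutoff set per screening run, cut at about 7.5% in these data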;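 also: red hydrolysis product quenches plate fluorescence so inhibitors raise well fluorescence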
IMP-1 inhibitor: IMP-1 metallo-beta-lactamase inhibitors, primary screen, biochemical, epi-absorbance readout, Pseudomonas aeruginosa enzyme; metallo-beta-lactamase IMP-1 (Pseudomonas aeruginosa); inhibition, % at 5.6 µM; AID 1556, 2009; purified IMP-1, nitrocefin hydrolysis, epi-absorbance fluorescence; 0.45% of 290,000 active;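 active = inhibition above the mean plus 3 SD of all compounds in the same screening run, cut at about 4.5% in these data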
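System: Purified IMP-1 | Read-out basis: Percent enzyme inhibition | Controls: IMP-1 with DMSO as 0%, enzyme-free DMSO as 100% | Replicates: One well per compound | Doses: 5.6 µM nominal single concentration | Detection: Epi-absorbance fluorescence, 480 nm excitation, 530 nm emission | Incubation: 25 °C, 15 min preincubation, 25 min reaction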
PDI inh: inhibitors of human PDI, primary screen, biochemical, turbidity, single point, plate reader | Protein disulfide-isomerase (Homo sapiens), P07237 | PDI insulin aggregation turbidity, A650, 90 min | 0.052% of 350,000 active | inhibition, % at 10 µM;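 active = mean inhibition across replicates of 30% or more, whatever share of single replicates reach that level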
PglD DTNB: C. jejuni PglD acetyltransferase inhibitors, primary screen, biochemical, DTNB colorimetric, single point. UDP-N-acetylbacillosamine N-acetyltransferase PglD (Campylobacter jejuni). purified PglD enzyme, DTNB colorimetric CoA detection. inhibition, % at 12.5 µM. 0.098% of 360,000 active. AID 602405, 2012; in the data active = inhibition above about 16%, passing the limit was not always enough
ERp5 inh: inhibitors of ERp5-driven insulin aggregation, primary screen, biochemical, turbidity, absorbance 650 nm, single point | Protein disulfide-isomerase A6 (Homo sapiens), Q15084 | inhibition, % at 9.99 µM | 90 min | 0.05% of 350,000 active | AID 651711, 2012;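 active = mean replicate inhibition above about 25%, with every replicate also reaching it, limit read from the data, passing the limit was not always enough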
Target sequence (Q15084 whole entry, looked up): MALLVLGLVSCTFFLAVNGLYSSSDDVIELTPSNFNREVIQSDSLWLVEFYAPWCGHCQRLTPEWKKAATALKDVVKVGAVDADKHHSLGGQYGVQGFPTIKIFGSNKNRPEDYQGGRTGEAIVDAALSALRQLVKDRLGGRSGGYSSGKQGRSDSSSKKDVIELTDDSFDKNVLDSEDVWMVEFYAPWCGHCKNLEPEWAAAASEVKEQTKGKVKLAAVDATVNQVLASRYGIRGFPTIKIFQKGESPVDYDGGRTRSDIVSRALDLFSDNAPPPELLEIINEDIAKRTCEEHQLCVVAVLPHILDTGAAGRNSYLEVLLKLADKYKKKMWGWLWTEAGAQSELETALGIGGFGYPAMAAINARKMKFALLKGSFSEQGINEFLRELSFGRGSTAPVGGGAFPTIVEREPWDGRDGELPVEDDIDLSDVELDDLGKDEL
PvdQ inh: P. aeruginosa PvdQ acylase inhibitors, primary screen, biochemical, fluorescence, plate reader and imaging, single point | PvdQ acylase [Pseudomonas aeruginosa LESB58] | purified PvdQ acylase | inhibition, % at 10 µM | 0.063% of 340,000 active | AID 488965, 2010; in the data active = inhibition above about 30%, passing the limit was not always enough
A number is an active result; i = inactive; nt = no result given. Hits are enriched below; roughly 1% of the tested compounds scored in any of these assays.

SMILES	VIM-2 inhibitor	IMP-1 inhibitor	PDI inh	PglD DTNB	ERp5 inh	PvdQ inh
NC(=O)CSc1nc2sc3c(c2c2ncnn12)CCCC3	9.8	i	i	i	nt	i
O=C1C2C3C=CC(C4CC34)C2C(=O)N1Cc1ccco1 (stereo unspecified)	i	i	i	nt	i	41
N=C1C(c2nc(-c3ccc(F)cc3)cs2)=C(O)CN1CCCN1CCOCC1	12	i	i	i	nt	i
CC(C)CC#Cc1cnc2c(c1)C(=O)N([C@H](C)CO)C[C@H](C)[C@H](CN(C)Cc1ccccc1C(=O)O)O2	nt	nt	nt	i	37	nt
CC(C)NC(=O)Nc1ccc2c(c1)C(=O)N([C@@H](C)CO)C[C@H](C)[C@H](CN(C)S(=O)(=O)c1ccc(F)cc1)OCCCC[C@@H](C)O2	nt	nt	nt	i	i	nt
CN(C)C(=O)C[C@H]1CC[C@H]2[C@@H](COc3ccc(NC(=O)NCc4ccccc4)cc3C(=O)N2C)O1	nt	nt	nt	i	i	nt
O=C1SCCC1NS(=O)(=O)c1ccc([N+](=O)[O-])cc1 (stereo unspecified)	i	i	i	i	i	i
C/C=C/c1ccc([C@@H]2[C@H](CO)N(C(=O)c3ccccc3)C23CN(C(C)=O)C3)cc1	nt	nt	nt	nt	i	nt
C[C@H](CO)N1C[C@H](C)[C@H](CN(C)CC2CCOCC2)Oc2cc(Br)ccc2S1(=O)=O	nt	nt	nt	i	nt	nt
Cn1cc(-c2ccccc2C(N)=O)c(=O)c2cc(Cl)ccc21	i	i	i	i	i	i
O=C(C[C@@H]1CC[C@@H]2[C@H](COC[C@@H](O)CN2Cc2nccs2)O1)NCc1ccc(F)cc1	nt	nt	nt	i	i	nt
Cc1cc(C)n2c(nc3ccccc32)c1C(=O)NN	i	i	i	i	i	nt
Cc1c(C)c2ccc(OC(C)C(=O)NC3CC(C)(C)NC(C)(C)C3)cc2oc1=O (stereo unspecified)	i	i	i	i	i	i
CCCNC(=O)C[C@H]1CC[C@H]2[C@@H](COc3ccc(NC(=O)Cc4ccccc4)cc3C(=O)N2C)O1	nt	nt	nt	i	i	nt
COCC(=O)N1C[C@@H](C)[C@H](OC)CN(C)C(=O)c2cc(NC(=O)NC(C)C)ccc2OC[C@H]1C	nt	nt	nt	i	i	nt
O=C(c1cc2ccccc2o1)N1CCN=C1SCc1cccnc1	9.4	i	i	i	i	i
O=C(NCc1ccc2[nH]c3c(c2c1)CCCC3)c1ccc(S(=O)(=O)N2CCCC2)cc1	12	i	nt	i	i	i
CCN1CCN(Cc2ccc(NC(=O)c3ccc(C)c(NC(=O)c4ccno4)c3)cc2C(F)(F)F)CC1	nt	nt	i	i	i	i
CC1CC(=O)c2cnc(NCC3CCCO3)nc2C1 (stereo unspecified)	i	i	i	i	nt	i
COc1ccc(CCNC(=O)c2cc3c(=O)n4cccc(C)c4nc3n(CCCN3CCOCC3)c2=N)cc1	7.8	i	i	i	i	i
CCOc1ccc(-c2c(C#N)c(N)nc3c2c(=O)n(C)c(=O)n3C)cc1OC	i	7.6	i	i	nt	i
Cc1noc(C)c1S(=O)(=O)Nc1ccc2c(c1)C(=O)N([C@@H](C)CO)C[C@H](C)[C@@H](CN(C)C(=O)Nc1ccc(F)cc1)OCCCC[C@@H](C)O2	nt	nt	nt	i	i	nt
COc1ccc(OC)c2c(=O)cc(C(=O)O)[nH]c12	i	i	i	i	i	nt
CCC1(CC)NC(=O)N(CC(=O)OC(C)C(=O)Nc2ccc(NC(C)=O)cc2)C1=O (stereo unspecified)	nt	nt	i	i	28	i
C#CCN1C(=O)S/C(=C\c2ccc(-c3ccc(Cl)c(C(=O)O)c3)o2)C1=O	9.3	i	i	i	i	i
SMILES	VIM-2 inhibitor	IMP-1 inhibitor	PDI inh	PglD DTNB	ERp5 inh	PvdQ inh
C[C@H]1CN([C@@H](C)CO)C(=O)c2cccc(NS(=O)(=O)c3ccccc3)c2O[C@@H]1CN(C)S(=O)(=O)c1ccc(F)cc1	nt	nt	nt	i	nt	nt
CCCN1[C@H](C(=O)NCCOC)[C@@H](CO)[C@@H]2Cn3c(ccc(-c4cccc(C(=O)N(C)C)c4)c3=O)[C@@H]21	nt	nt	nt	i	i	nt
CCN(C(=O)C(C)N1C(=O)/C(=C/c2ccco2)SC1=S)C1CCS(=O)(=O)C1 (stereo unspecified)	i	7.8	i	i	i	i
O=C(CN1C(=O)/C(=C/c2cccc(Br)c2)SC1=S)NCCCN1CCOCC1	i	4.8	i	i	i	i
COc1cc2cc(CN(Cc3nnnn3Cc3ccco3)C3CCCCC3)c(=O)[nH]c2cc1OC	9.3	i	i	i	nt	i
O=C(O)c1cccc(N/N=C/c2cc(Br)cc(Br)c2O)c1	i	i	i	i	nt	i
Cc1ccc2c(CC(=O)Nc3ccc(N4CCN(C)CC4)cc3C)coc2c1	i	7.0	i	i	nt	i
COC(=O)C[C@H]1CC[C@@H]2[C@H](COc3ccc(NC(=O)c4ccc(OC)cc4)cc3C(=O)N2C)O1	nt	nt	nt	i	i	nt
O=c1cc(CSc2nnnn2-c2ccccc2)nc(Nc2ccc(F)cc2)[nH]1	10.0	i	i	i	nt	i
O=c1[nH]c(Nc2ccc(F)cc2)cc2ccccc12	i	i	i	32	i	i
CCS(=O)(=O)Nc1cccc(-c2ccc3nnc(-c4cccnc4)n3n2)c1	8.9	i	i	i	i	i
CCCN1CCN(CCCNC(=O)Cn2nc(-c3ccc(C)cc3)ccc2=O)CC1	i	6.3	i	i	nt	i
Cc1ccc2cc(CN(CCCN(C)C)C(=S)NCc3ccccc3)c(=O)[nH]c2c1C	9.8	i	i	nt	i	i
O=C(O)C(Cc1ccccc1)N1C(=O)c2cccc3cccc(c23)C1=O (stereo unspecified)	9.4	i	i	nt	i	i
O=C(O)CCCN1C(=O)C2C3CC(C2C1=O)C1C(c2ccccc2)c2sc(=O)[nH]c2SC31 (stereo unspecified)	i	i	i	nt	i	i
Cc1nc(SCc2nc3ccccc3[nH]2)c2oc3ccccc3c2n1	13.2	i	i	i	nt	i
CCc1ccc(NC(=O)c2cnc(N3CCN(c4ccccn4)CC3)c3ccccc23)cc1	i	i	i	nt	i	i
C[C@@H]1CN([C@@H](C)CO)C(=O)c2cc(C#CC3(O)CCCC3)cnc2O[C@H]1CN(C)C(=O)Cc1cccnc1	nt	nt	nt	i	28	nt
O=C(O)CN1C(=O)/C(=C\c2ccc(OC(=O)c3ccco3)cc2)SC1=S	i	i	43	i	i	i
Cc1cc(C)nc(NC(=O)CN2C(=O)c3ccccc3S2(=O)=O)n1	nt	nt	i	i	i	i
O=c1[nH]c(Nc2ccccc2Cl)cc2ccccc12	nt	nt	i	i	i	i
CC(Oc1cc2oc(=O)c3c(c2cc1Cl)CCC3)C(=O)NCc1ccccn1 (stereo unspecified)	12	i	i	i	i	i
OCCN1CCN(c2nc(-c3ccccc3)c3cc(Br)ccc3n2)CC1	8.0	i	i	nt	i	i
CCn1c(=O)c2cc(C(=O)N3CCCC3)sc2c2ccccc21	i	i	nt	nt	nt	nt

Screens from PubChem BioAssay.
